Data as given in ChEMBL document CHEMBL1124631, “3-(aminoalkyl)-1,2,3,4-tetrahydro-5H-[1]benzopyrano[3,4-c] pyridin-5-ones as potential anticholinergic bronchodilators” (1989).

Tests used:
Canis familiaris [1] = species on record: Canis familiaris; experiment: Compound dose for inhibiting dog cholinergic bronchoconstriction by 50% of control value.; assay type: functional; details: Canis lupus familiaris, Lung; read-out: ID50 (the source's name)
Procedure, shortened: (§1)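 Dogs with femoral vein cannulated; respiratory rate, heart rate and arterial pressure monitored. Bunolol 0.5 mg/kg iv given 30 min before pilocarpine nitrate infusion (0.2 mg/kg/h) to induce bronchospasm and salivation. Saliva collected from catheterized Wharton's duct every 5 min. Cumulative iv doses 1–10,000 μg/kg given every 5 min. ID50 by linear regression of log cumulative dose vs % inhibition. Mostly one dog per compound.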

Canis familiaris [2] = species on record: Canis familiaris; experiment: Pulmonary selectivity measured as the ratio of salivation and bronchospasm; assay type: functional, Canis lupus familiaris, Bronchiole
Procedure, shortened: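 Pilocarpine-infused dog model measuring pulmonary resistance and salivary output under cumulative iv doses (1–10,000 μg/kg). ID50 for each response by log dose–response linear regression. Selectivity = ID50 for salivation inhibition divided by ID50 for bronchospasm inhibition. Most compounds tested in one dog.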

Cavia porcellus = experiment: Methacholine challenge test was performed on guinea pigs by administration of compound at 25 mg/kg perorally; assay type: functional; details: route oral
Procedure, shortened: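 Hartley guinea pigs, six per treatment, dosed orally at 25 mg/kg 15 min before challenge. Exposed for 10 min to 0.1% methacholine chloride aerosol from two nebulizers in a closed chamber, air pressure 10 lb/in.². Time from aerosol onset to collapse recorded and averaged ± S.E.M. Non-collapsing animals removed at 10 min and scored 10.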

Canis familiaris [3] = species on record: Canis familiaris; experiment: Inhibition of dog salivation by 50% of control value.; assay type: functional; details: Canis lupus familiaris; read-out: ID50 (the source's name); procedure, shortened: as §1

Compound: COc1cc2oc(=O)c3c(c2cc1OC)CCN(CCN1CC2CCC1CC2)C3
- ED50 (Canis familiaris [1]): 0.137 mg/kg
- Ratio (Canis familiaris [2]): 1
- Collapse time (Cavia porcellus): 7.6 min
- ED50 (Canis familiaris [3]): 0.14 mg/kg

Compound: COc1ccc2c3c(c(=O)oc2c1)CN(CCN1CC2CCC1CC2)CC3
- ED50 (Canis familiaris [1]): 0.063 mg/kg
- Ratio (Canis familiaris [2]): 1.6
- Collapse time (Cavia porcellus): 10 min
- ED50 (Canis familiaris [3]): 0.102 mg/kg

Compound: Cc1cc2oc(=O)c3c(c2cc1C)CCN(CC(C)N1CCCCC1)C3 (stereo not drawn)
- ED50 (Canis familiaris [1]): 0.3 mg/kg
- Ratio (Canis familiaris [2]): 3.9
- Collapse time (Cavia porcellus): 7.7 min
- ED50 (Canis familiaris [3]): 1.16 mg/kg

Compound: COc1cc2oc(=O)c3c(c2cc1OC)CCN(CCN1CC2CCCC(C2)C1)C3
- ED50 (Canis familiaris [1]): 0.119 mg/kg
- Collapse time (Cavia porcellus): 6.6 min

Compound: CCN(C)C(C)CN1CCc2c(c(=O)oc3cc(OC)c(OC)cc23)C1 (stereo not drawn)
- ED50 (Canis familiaris [1]): 0.135 mg/kg
- Ratio (Canis familiaris [2]): 0.82
- Collapse time (Cavia porcellus): 6 min
- ED50 (Canis familiaris [3]): 0.111 mg/kg

Compound: CCCN(CC)C(C)CN1CCc2c(c(=O)oc3cc(OC)ccc23)C1 (stereo not drawn)
- ED50 (Canis familiaris [1]): 0.058 mg/kg
- Ratio (Canis familiaris [2]): 0.47
- Collapse time (Cavia porcellus): 10 min
- ED50 (Canis familiaris [3]): 0.027 mg/kg

Compound: COc1ccc2c3c(c(=O)oc2c1)CN(CCN1CC2CCC(CC2)C1)CC3
- ED50 (Canis familiaris [1]): 0.035 mg/kg
- Ratio (Canis familiaris [2]): 3
- Collapse time (Cavia porcellus): 6 min
- ED50 (Canis familiaris [3]): 0.104 mg/kg

Compound: COc1cc2oc(=O)c3c(c2cc1OC)CCN(CC(C)N1CCOCC1)C3 (stereo not drawn)
- Collapse time (Cavia porcellus): 10 min

Compound: COc1cc2oc(=O)c3c(c2cc1OC)CCN(CCN1CCCCCC1)C3
- Collapse time (Cavia porcellus): 4 min

Compound: COc1cc2oc(=O)c3c(c2cc1OC)CCN(CCN1CCCCC1)C3
- Collapse time (Cavia porcellus): 4.9 min

Compound: Cc1cc2oc(=O)c3c(c2cc1C)CCN(CCN1CC2CCC(CC2)C1)C3
- ED50 (Canis familiaris [1]): 0.372 mg/kg
- Ratio (Canis familiaris [2]): 0.6
- Collapse time (Cavia porcellus): 5.1 min
- ED50 (Canis familiaris [3]): 0.223 mg/kg

Compound: COc1ccc2c3c(c(=O)oc2c1)CN(CCN1CCOCC1)CC3
- ED50 (Canis familiaris [1]): 1.14 mg/kg
- Ratio (Canis familiaris [2]): 0.63
- Collapse time (Cavia porcellus): 6.1 min
- ED50 (Canis familiaris [3]): 0.714 mg/kg

Compound: CCOc1cc2oc(=O)c3c(c2cc1OCC)CCN(CCN1CC2CCC(CC2)C1)C3
- ED50 (Canis familiaris [1]): 0.267 mg/kg
- Ratio (Canis familiaris [2]): 0.79
- Collapse time (Cavia porcellus): 6.3 min
- ED50 (Canis familiaris [3]): 0.21 mg/kg

Compound: COc1ccc2c3c(c(=O)oc2c1)CN(CCN(C)C)CC3
- Collapse time (Cavia porcellus): 1.9 min

Compound: Cc1ccc2c3c(c(=O)oc2c1)CN(CC(C)N(C)C)CC3 (stereo not drawn)
- Ratio (Canis familiaris [2]): 3.7
- Collapse time (Cavia porcellus): 10 min

Compound: CCNC(C)CN1CCc2c(c(=O)oc3cc(OC)c(OC)cc23)C1 (stereo not drawn)
- Collapse time (Cavia porcellus): 1.7 min

Compound: CCCN(CC)C(C)CN1CCc2c(c(=O)oc3cc(OC)c(OC)cc23)C1 (stereo not drawn)
- Collapse time (Cavia porcellus): 3.7 min

Compound: Cc1ccc2c3c(c(=O)oc2c1)CN(CC(C)N1CCCC1)CC3 (stereo not drawn)
- ED50 (Canis familiaris [1]): 0.1 mg/kg
- Ratio (Canis familiaris [2]): 2.3
- Collapse time (Cavia porcellus): 8.7 min
- ED50 (Canis familiaris [3]): 0.226 mg/kg

Compound: COc1ccc2c3c(c(=O)oc2c1)CN(CCN1CCCC1)CC3
- ED50 (Canis familiaris [1]): 0.246 mg/kg
- Ratio (Canis familiaris [2]): 3
- Collapse time (Cavia porcellus): 9.1 min
- ED50 (Canis familiaris [3]): 0.735 mg/kg

Compound: CCN(C)C(C)CN1CCc2c(c(=O)oc3cc(C)ccc23)C1 (stereo not drawn)
- Ratio (Canis familiaris [2]): 2.2
- Collapse time (Cavia porcellus): 8.8 min

Compound: CCN(C)C(C)CN1CCc2c(c(=O)oc3cc(OC)ccc23)C1 (stereo not drawn)
- ED50 (Canis familiaris [1]): 0.015 mg/kg
- Ratio (Canis familiaris [2]): 1.5
- Collapse time (Cavia porcellus): 9.1 min
- ED50 (Canis familiaris [3]): 0.023 mg/kg

Compound: COc1cc2oc(=O)c3c(c2cc1OC)CCN(CCN1CC2CCC(CC2)C1)C3
- ED50 (Canis familiaris [1]): 0.113 mg/kg
- Ratio (Canis familiaris [2]): 4.7
- Collapse time (Cavia porcellus): 5 min
- ED50 (Canis familiaris [3]): 0.53 mg/kg

Compound: COc1cc2oc(=O)c3c(c2cc1OC)CCN(CC(C)N1CCCCCC1)C3 (stereo not drawn)
- Collapse time (Cavia porcellus): 1.7 min

Compound: CCNC(C)CN1CCc2c(c(=O)oc3ccccc23)C1 (stereo not drawn)
- Ratio (Canis familiaris [2]): 5.9
- Collapse time (Cavia porcellus): 10 min

Compound: Cc1cc2oc(=O)c3c(c2cc1C)CCN(CC(C)N1CCCC1)C3 (stereo not drawn)
- ED50 (Canis familiaris [1]): 0.315 mg/kg
- Ratio (Canis familiaris [2]): 2.2
- Collapse time (Cavia porcellus): 8.2 min
- ED50 (Canis familiaris [3]): 0.699 mg/kg

Compound: CCOc1cc2oc(=O)c3c(c2cc1OCC)CCN(CC(C)N1CCCC1)C3 (stereo not drawn)
- ED50 (Canis familiaris [1]): 0.099 mg/kg
- Ratio (Canis familiaris [2]): 1.6
- Collapse time (Cavia porcellus): 9.4 min
- ED50 (Canis familiaris [3]): 0.163 mg/kg

Compound: CCN(CC)C(C)CN1CCc2c(c(=O)oc3cc(OC)c(OC)cc23)C1 (stereo not drawn)
- Ratio (Canis familiaris [2]): 3.5
- Collapse time (Cavia porcellus): 7.8 min

Compound: CCCN(C)C(C)CN1CCc2c(c(=O)oc3cc(C)ccc23)C1 (stereo not drawn)
- ED50 (Canis familiaris [1]): 0.192 mg/kg
- Ratio (Canis familiaris [2]): 1.6
- Collapse time (Cavia porcellus): 5.4 min
- ED50 (Canis familiaris [3]): 0.304 mg/kg

Compound: CCN(CC)C(C)CN1CCc2c(c(=O)oc3cc(C)ccc23)C1 (stereo not drawn)
- Ratio (Canis familiaris [2]): 4.6
- Collapse time (Cavia porcellus): 6.6 min

Compound: CCCN(CCC)CCN1CCc2c(c(=O)oc3cc(OC)ccc23)C1
- ED50 (Canis familiaris [1]): 0.428 mg/kg
- Ratio (Canis familiaris [2]): 2
- Collapse time (Cavia porcellus): 7 min
- ED50 (Canis familiaris [3]): 0.855 mg/kg

Compound: COc1cc2oc(=O)c3c(c2cc1OC)CCN(CCN1C(C)(C)CCCC1(C)C)C3
- Collapse time (Cavia porcellus): 2.8 min

Compound: COc1cc2oc(=O)c3c(c2cc1OC)CCN(CC(C)N(C)C)C3 (stereo not drawn)
- Ratio (Canis familiaris [2]): 4.5
- Collapse time (Cavia porcellus): 5.2 min

Compound: COc1ccc2c3c(c(=O)oc2c1)CN(CC(C)N(C)C)CC3 (stereo not drawn)
- ED50 (Canis familiaris [1]): 0.025 mg/kg
- Ratio (Canis familiaris [2]): 1.1
- Collapse time (Cavia porcellus): 10 min
- ED50 (Canis familiaris [3]): 0.027 mg/kg

Compound: CC(C)c1ccc2c3c(c(=O)oc2c1)CN(CCN1CC2CCC(CC2)C1)CC3
- ED50 (Canis familiaris [1]): 0.209 mg/kg
- Ratio (Canis familiaris [2]): 0.61
- Collapse time (Cavia porcellus): 6.2 min
- ED50 (Canis familiaris [3]): 0.128 mg/kg

Compound: Cc1ccc2c3c(c(=O)oc2c1)CN(CCN1CC2CCC(CC2)C1)CC3
- ED50 (Canis familiaris [1]): 0.235 mg/kg
- Ratio (Canis familiaris [2]): 1.9
- Collapse time (Cavia porcellus): 5 min
- ED50 (Canis familiaris [3]): 0.452 mg/kg

Compound: CCCN(CC)C(C)CN1CCc2c(c(=O)oc3cc(C)ccc23)C1 (stereo not drawn)
- ED50 (Canis familiaris [1]): 0.116 mg/kg
- Ratio (Canis familiaris [2]): 1.6
- Collapse time (Cavia porcellus): 7.6 min
- ED50 (Canis familiaris [3]): 0.182 mg/kg

Compound: COc1cc2oc(=O)c3c(c2cc1OC)CCN(CC(C)N1CCCCC1)C3 (stereo not drawn)
- ED50 (Canis familiaris [1]): 0.129 mg/kg
- Ratio (Canis familiaris [2]): 1.3
- Collapse time (Cavia porcellus): 10 min
- ED50 (Canis familiaris [3]): 0.168 mg/kg

Compound: CC(CN1CCc2c(c(=O)oc3ccccc23)C1)N1CCCC1 (stereo not drawn)
- ED50 (Canis familiaris [1]): 0.088 mg/kg
- Ratio (Canis familiaris [2]): 2.2
- Collapse time (Cavia porcellus): 10 min
- ED50 (Canis familiaris [3]): 0.19 mg/kg

Compound: CCNC(C)CN1CCc2c(c(=O)oc3cc(C)ccc23)C1 (stereo not drawn)
- ED50 (Canis familiaris [1]): 0.627 mg/kg
- Ratio (Canis familiaris [2]): 0.36
- Collapse time (Cavia porcellus): 10 min
- ED50 (Canis familiaris [3]): 0.225 mg/kg

Compound: CCN(CC)C(C)CN1CCc2c(c(=O)oc3cc(OC)ccc23)C1 (stereo not drawn)
- ED50 (Canis familiaris [1]): 0.038 mg/kg
- Ratio (Canis familiaris [2]): 1.2
- Collapse time (Cavia porcellus): 10 min
- ED50 (Canis familiaris [3]): 0.046 mg/kg

Compound: CCCN(CC)C(C)CN1CCc2c(c(=O)oc3ccccc23)C1 (stereo not drawn)
- ED50 (Canis familiaris [1]): 1.11 mg/kg
- Ratio (Canis familiaris [2]): 0.88
- Collapse time (Cavia porcellus): 6.4 min
- ED50 (Canis familiaris [3]): 0.97 mg/kg

Compound: CCN(CC)C(C)CN1CCc2c(c(=O)oc3ccccc23)C1 (stereo not drawn)
- Ratio (Canis familiaris [2]): 6.9
- Collapse time (Cavia porcellus): 10 min

Compound: CCN(CC)CCN1CCc2c(c(=O)oc3cc(OC)ccc23)C1
- ED50 (Canis familiaris [1]): 0.394 mg/kg
- Ratio (Canis familiaris [2]): 0.4
- Collapse time (Cavia porcellus): 8 min
- ED50 (Canis familiaris [3]): 0.158 mg/kg

Compound: Cc1ccc2c3c(c(=O)oc2c1)CN(CC(C)N1CCCCC1)CC3 (stereo not drawn)
- ED50 (Canis familiaris [1]): 0.04 mg/kg
- Ratio (Canis familiaris [2]): 2.7
- Collapse time (Cavia porcellus): 9.7 min
- ED50 (Canis familiaris [3]): 0.108 mg/kg

Compound: CCc1ccc2c3c(c(=O)oc2c1)CN(CCN1CC2CCC(CC2)C1)CC3
- ED50 (Canis familiaris [1]): 0.074 mg/kg
- Ratio (Canis familiaris [2]): 0.55
- Collapse time (Cavia porcellus): 6.8 min
- ED50 (Canis familiaris [3]): 0.041 mg/kg

Compound: CCCN(C)C(C)CN1CCc2c(c(=O)oc3cc(OC)c(OC)cc23)C1 (stereo not drawn)
- Collapse time (Cavia porcellus): 2.5 min

Compound: CC(CN1CCc2c(c(=O)oc3ccccc23)C1)N(C)C (stereo not drawn)
- Ratio (Canis familiaris [2]): 21.6
- Collapse time (Cavia porcellus): 10 min

Compound: COc1cc2oc(=O)c3c(c2cc1OC)CCN(CCCN1CCCCC1)C3
- Collapse time (Cavia porcellus): 1.6 min

Compound: CCN1CCCC1CN1CCc2c(c(=O)oc3cc(OC)c(OC)cc23)C1.Cl.Cl (stereo not drawn)
- Collapse time (Cavia porcellus): 2.8 min

Compound: CN1[C@@H]2CC[C@H]1C[C@@H](OC(=O)C(CO)c1ccccc1)C2 (stereo partly drawn) [ATROPINE]
- ED50 (Canis familiaris [1]): 0.007 mg/kg
- Ratio (Canis familiaris [2]): 0.46
- ED50 (Canis familiaris [3]): 0.0032 mg/kg
